Reference: ChEMBL document CHEMBL1641482, “Synthetic analogs of daidzein, having more potent osteoblast stimulating effect” (2011)
Calls of active or inactive are those of the source. No cut-off for these calls is given here.

Tests used:
[1] = test system: Osteoblast; test: Induction of osteogenesis in Sprague-Dawley rat calvarial osteoblasts assessed as increase in osteoblast differentiation-associated ALP level at 1 pM to 10 nM after 48 hrs; assay type: functional, cell-based
Method in brief: (§1)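 Primary rat calvarial osteoblasts were seeded at 2 × 10³ cells per well and exposed to compounds from 1.0 pM to 10.0 nM for 48 h. Daidzein served as the positive control. ALP activity was read spectrophotometrically at 405 nm. Data are mean SD, n = 6, compared with vehicle-treated cells.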

[2] = test system: Osteoblast; test: Induction of osteogenesis in Sprague-Dawley rat calvarial osteoblasts assessed as increase in osteoblast differentiation-associated ALP level at 1 pM after 48 hrs; assay type: functional, cell-based; method in brief: as §1
[3] = test system: Osteoblast; test: Induction of osteogenesis in Sprague-Dawley rat calvarial osteoblasts assessed as increase in osteoblast differentiation-associated ALP level at 1 uM after 48 hrs; assay type: functional, cell-based
[4] = test system: Osteoblast; test: Ratio of compound to daidzein for induction of osteogenesis in Sprague-Dawley rat calvarial osteoblasts; assay type: functional
[5] = test system: Osteoblast; test: Induction of mineralization in Sprague-Dawley rat calvarial osteoblasts assessed as increase of mineralized nodules formation at 10 nM after 7 days by alizarin red staining; assay type: functional, cell-based
Method in brief: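 Primary rat calvarial osteoblasts were seeded at 2 × 10³ cells per well and exposed to 10.0 nM compound for seven days. Cells were fixed and stained with alizarin red-S, and the dye was extracted and measured colorimetrically by OD. Data are mean SD, n = 4, versus vehicle.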

[6] = test system: Rattus norvegicus; test: Estrogenic activity in ovariectomized Sprague-Dawley rat assessed as effect on uterine weight at 10 mg/kg, po qd for 3 days (reference value: 35.0 +/- 0.6); assay type: functional
[7] = test system: Rattus norvegicus; test: Antiestrogenic activity in ovariectomized Sprague-Dawley rat assessed as inhibition of 17beta estradiol-induced increase in uterine weight at 10 mg/kg, po qd for 3 days; assay type: functional
[8] = test system: Bone marrow cell; test: Induction of mineralization in rat bone marrow cell assessed as increase of mineralized nodules formation at 10 nM after 18 days by alizarin red staining
[9] = test system: Osteoblast; test: Induction of osteocalcin mRNA expression in Sprague-Dawley rat calvarial osteoblasts at 10 nM after 24 hrs by RT-PCR analysis relative to control; assay type: functional
Method in brief: (§2)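 Osteoblasts were cultured with or without 10 nM compound for 24 h. Osteocalcin and BMP-2 transcripts were quantified by real-time RT-PCR (qPCR) against vehicle control. Data are mean SEM, n = 4.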

[10] = test system: Osteoblast; test: Induction of BMP-2 mRNA expression in Sprague-Dawley rat calvarial osteoblasts at 10 nM after 24 hrs by RT-PCR analysis relative to control; assay type: functional; method in brief: as §2
[11] = test system: Rattus norvegicus; test: Estrogenic activity in ovariectomized Sprague-Dawley rat assessed as effect on uterine weight at 0.01 mg/kg, po qd for 3 days (reference value: 35.0 +/- 0.6); assay type: functional
[12] = test system: Rattus norvegicus; test: Estrogenic activity in ovariectomized Sprague-Dawley rat assessed as effect on uterine weight at 3 mg/kg, po qd for 3 days (reference value: 35.0 +/- 0.6); assay type: functional
[13] = test system: Rattus norvegicus; test: Antiestrogenic activity in ovariectomized Sprague-Dawley rat assessed as inhibition of 17beta estradiol-induced increase in uterine weight at 3 mg/kg, po qd for 3 days; assay type: functional

Row | SMILES | Activity [1] | Activity [2] | Activity [3] | Ratio [4] | Activity [5] | Activity [6] [mg] | Activity [7] [mg] | Activity [8] | fold change (FC) [9] | fold change (FC) [10] | Activity [11] [mg] | Activity [12] [mg] | Activity [13] [mg]
1 | COc1ccc(-c2coc3cc(OCCN4CCCC4)ccc3c2=O)cc1 | Active | inactive | Active | 100 | Active | 31.3 | 59.3 |  |  |  |  |  | 
2 | CCN(CC)CCOc1ccc(-c2coc3cc(OCCN(CC)CC)ccc3c2=O)cc1 | Active | inactive | Active | 100 | Active | 31.3 | 57.3 | Active |  |  |  |  | 
3 | CCN(CC)CCOc1ccc2c(=O)c(-c3ccc(OC)cc3)coc2c1 | Active | inactive | Active | 100 | Active | 28 | 63 | Active | 10 | 6 |  |  | 
4 | COc1ccc2c(=O)c(-c3ccc(OCC(C)C)cc3)coc2c1 | Active | inactive | Active | 100 |  |  |  |  |  |  |  |  | 
5 | C#C[C@]1(O)CC[C@H]2[C@@H]3CCc4cc(O)ccc4[C@H]3CC[C@@]21C [ETHINYL ESTRADIOL] |  |  |  |  |  |  |  |  |  |  | 82.3 |  | 
6 | O=C(c1ccc(OCCN2CCCCC2)cc1)c1c(-c2ccc(O)cc2)sc2cc(O)ccc12 [RALOXIFENE] |  |  |  |  |  |  |  |  |  |  |  | 42.3 | 67
7 | COc1ccc2c(=O)c(-c3ccc(OCCBr)cc3)coc2c1 | Active | inactive | Active | 100 |  |  |  |  |  |  |  |  | 
